≈ marks a conversion by molar mass, not a printed value.
Columns and labels:
MCF7 = assay: Cytotoxicity against human MCF7 cells after 48 hrs by SRB assay; type: functional; conditions: MCF7, 48 h
Summary of the method: (§1)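 Cells kept in RPMI-1640 with 5% heat-inactivated FBS at 37 °C and 5% CO2, used in exponential growth at >90% viability (Trypan blue). Seeded per well: MCF-7 and NCI-H460 5 × 10³, A375-C5 7.5 × 10³, HL-60 1 × 10⁴. After 24 h, serial dilutions (0–150, where possible) were given for 48 h; DMSO ≤0.25%. Plates were TCA-fixed (10% adherent, 16.7% HL-60), SRB-stained and read at 510 nm. GI50 taken from curves; mean ± SE, ≥3 experiments; doxorubicin as positive control.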

[1] = Partition coefficient, log Kp of the compound in liposome-HEPES buffer at pH 7.4; type: physicochemical; conditions: artificial membrane
HL-60 = assay: Cytotoxicity against human HL60 cells after 48 hrs by SRB assay; type: functional; conditions: HL-60, 48 h; summary of the method: as §1
[2] = Cytotoxicity against human A375-C5 cells after 48 hrs by SRB assay; type: functional; conditions: A375-C5, 48 h; summary of the method: as §1
[3] = Partition coefficient, log Kp of the compound in micelle-HEPES buffer at pH 7.4; type: physicochemical
NCI-H460 = assay: Cytotoxicity against human NCI-H460 cells after 48 hrs by SRB assay; type: functional; conditions: NCI-H460, 48 h; summary of the method: as §1
L1210 = assay: Cytotoxicity against mouse L1210 cells; type: functional, cell-based
KB = assay: Cytotoxicity against human KB cells; type: functional, cell-based
HCT-116 = assay: Cytotoxicity against human HCT116 cells; type: functional, cell-based
SMMC-7721 = assay: Cytotoxicity against human SMMC7721 cells; type: functional, cell-based
SGC-7901 = assay: Cytotoxicity against human SGC7901 cells; type: functional, cell-based
NCI-H187 = assay: Cytotoxicity against human NCI-H187 cells; type: functional, cell-based
[4] = Cytotoxicity against human BC1 cells; type: functional, cell-based
[5] = Cytotoxicity against Drosophila melanogaster S2 cells; type: functional, cell-based

Row | Structure (SMILES) | GI50 (MCF7) | log Kp [1] | GI50 (HL-60) | GI50 [2] | log Kp [3] | GI50 (NCI-H460) | other results
1 | COc1cc2c(c3oc4ccccc4c(=O)c13)OC(C)(C)CC2 | > 100 µM | 3.08 | 30.9 µM | > 100 µM | 3.46 | – | –
2 | COc1c2c(cc3c(=O)c4ccccc4oc13)C=CC(C)(C)O2 | > 150 µM | 3.88 | – | > 150 µM | 3.83 | > 150 µM | –
3 | COc1c2c(cc3oc4ccccc4c(=O)c13)CCC(C)(C)O2 | – | 3.09 | 37.6 µM | > 150 µM | 3.58 | > 150 µM | –
4 | CC1(C)CCc2c(cc3oc4ccccc4c(=O)c3c2O)O1 | – | – | – | – | 4.32 | – | –
5 | CC1(C)C=Cc2ccc3c(=O)c4ccccc4oc3c2O1 | 13.3 µM | 3.42 | 3.2 µM | 6.2 µM | 3.5 | 32.9 µM | –
6 | COc1c2c(cc3oc4ccccc4c(=O)c13)C=CC(C)(C)O2 | – | 3.54 | 9.6 µM | 47.4 µM | 3.76 | 42.9 µM | –
7 | CC1(C)C=Cc2cc3oc4ccccc4c(=O)c3c(O)c2O1 | 39.6 µM | 4.17 | 38.9 µM | 29.6 µM | 4.15 | 31.7 µM | –
8 | COc1cc(OC)c2c(=O)c3c(O)c4c(c(OC)c3oc2c1OC)OC(C)(C)C=C4 | – | – | – | – | – | – | IC50 (L1210): 3.51 µg/mL (≈ 8.47 µM)
9 | CC1(C)CCc2cc(O)c3c(=O)c4ccccc4oc3c2O1 | > 50 µM | – | > 50 µM | > 50 µM | 4.28 | > 50 µM | –
10 | CC1(C)C=Cc2c(ccc3oc4ccccc4c(=O)c23)O1 | 50.9 µM | 4.14 | 36.7 µM | 37.9 µM | 4.1 | 44.5 µM | –
11 | CC1(C)C=Cc2c(cc(O)c3c(=O)c4ccccc4oc23)O1 | > 150 µM | – | – | – | 4.02 | > 150 µM | –
12 | CC1(C)C=Cc2cc(O)c3c(=O)c4ccccc4oc3c2O1 | – | – | 6.4 µM | > 100 µM | 4.08 | – | –
13 | CC1(C)CCc2cc3oc4ccccc4c(=O)c3c(O)c2O1 | > 150 µM | 3.96 | 26.1 µM | > 150 µM | 3.88 | > 150 µM | –
14 | COc1ccc2c(=O)c3c(OC)c4c(c(OC)c3oc2c1OC)OC(C)(C)C=C4 | – | – | – | – | – | – | IC50 (L1210): 4.23 µg/mL (≈ 10.6 µM)
15 | COc1c(O)cc2c(=O)c3c(O)c4c(cc3oc2c1CC=C(C)C)OC(C)(C)C=C4 [MANGLEXANTHONE] | – | – | – | – | – | – | IC50 (KB): 1.9 µM
16 | COc1c2c(cc3c(=O)c4ccccc4oc13)OC(C)(C)C=C2 | – | 3.94 | 11.8 µM | – | 4.07 | – | –
17 | CC(C)=CCc1c2c(c3oc4cc(O)c(O)cc4c(=O)c3c1O)C=CC(C)(C)O2 [CUDRATRICUXANTHONE] | – | – | – | – | – | – | IC50 (HCT-116): 4.1 µM; IC50 (SMMC-7721): 4.1 µM; IC50 (SGC-7901): 4.1 µM
18 | CC1(C)C=Cc2c(cc3oc4ccccc4c(=O)c3c2O)O1 | > 150 µM | – | – | – | 4.06 | > 150 µM | –
19 | COc1cccc2c1C(=O)c1c(O)c3c(c(O)c1C2=O)C[C@@](O)(C(=O)CO)C[C@@H]3O[C@H]1C[C@H](N)[C@H](O)[C@H](C)O1 [DOXORUBICIN] | – | – | 0.028 µM | – | – | – | –
20 | CC1(C)C=Cc2c(cc3c(=O)c4ccccc4oc3c2O)O1 | 108 µM | 3.06 | > 70 µM | > 150 µM | 3.29 | > 150 µM | –
21 | CC(C)=CCc1c(O)cc2oc3cc(O)c4c(c3c(=O)c2c1O)CCC(C)(C)O4 | – | – | – | – | – | – | IC50 (NCI-H187): 3.9 µg/mL (≈ 9.84 µM); IC50 (KB): 3.9 µg/mL; IC50 [4]: 3.9 µg/mL (≈ 9.84 µM)
22 | CC1(C)CCc2cc3oc4cc(O)cc(O)c4c(=O)c3c(O)c2O1 | – | – | – | – | – | – | IC50 [5]: 6.3 µg/mL (≈ 19.2 µM)
23 | CC1(C)CCc2c(cc(O)c3c(=O)c4ccccc4oc23)O1 | – | – | – | – | 4.27 | – | –
24 | COc1c2c(cc3c(=O)c4ccccc4oc13)OC(C)(C)CC2 | 45.1 µM | 3.92 | 31.8 µM | 42.5 µM | 3.88 | 47.3 µM | –
25 | COc1cc2c(c3oc4ccccc4c(=O)c13)OC(C)(C)C=C2 | – | 3.32 | 9.6 µM | 69.5 µM | 3.33 | – | –
